How the values were obtained:
[1] = tested on: NF-κB pathway; test: LPS activation of the NF-κB pathway; assay type: cell-based; conditions: Fig. S2
[2] = tested on: IL-1β; test: Serum IL-1β by ELISA in LPS-treated mice; assay type: in vivo, mouse; conditions: TSA daily from day −2, LPS day 0, serum 2 h after LPS, n = 2 ± SD
[3] = tested on: WT mice; test: LPS-induced mortality in WT mice; assay type: in vivo, mouse; conditions: Fig. S4 B
[4] = tested on: phospho-ERK1; assay type: cell-based; conditions: MKP-1 immunoprecipitated from RAW cells treated with LPS and TSA 4 h
Method in brief: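 RAW 264.7 cells grown in DME with 10% FBS were treated with LPS plus TSA, or with control, for 4 h. Endogenous MKP-1 was immunoprecipitated from the lysates and incubated with recombinant phospho-p38 or phospho-ERK1. Remaining phosphorylation was detected by immunoblotting with phospho-p38 or phospho-ERK antibodies. The amount of phospho-substrate added was shown as an input lane.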

[5] = tested on: NOS2; test: NOS2 protein levels by immunoblot in RAW cells; assay type: cell-based, mouse; conditions: RAW cells
Method in brief: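 RAW 264.7 cells were handled in two ways. For agonist response, cells were exposed to the TLR agonists PGN, poly(I:C), LPS or E. coli for 16 h, with or without TSA. For TSA dose-response, cells were pretreated with increasing TSA for 1 h, then given LPS 100 ng/ml for 6 h, with ERα as the blot control. In both, lysates were immunoblotted for NOS2.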

[6] = tested on: Elk-1; test: Phosphorylation of Elk-1 by immunoblot in RAW cells; assay type: cell-based, mouse; conditions: TSA 30 ng/ml 1 h and/or LPS 100 ng/ml 30 min
Method in brief: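 RAW 264.7 cells grown in DME with 10% FBS were pretreated with TSA 30 ng/ml for 1 h, then given LPS 100 ng/ml for 30 min. Lysates were immunoblotted with phospho-specific antibodies to MAPK cascade members (phospho-MKK3/6, phospho-Elk-1).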

[7] = tested on: MKP-1 and p300; test: MKP-1 interaction with p300 by co-immunoprecipitation in RAW cells; assay type: cell-based, mouse; conditions: RAW cells treated with TSA; IP p300, blot MKP-1
[8] = tested on: MKP-1; test: MKP-1 expression in RAW cells by immunoblot; assay type: cell-based, mouse; conditions: LPS and TSA 1 h
[9] = tested on: IL-1β; test: IL-1β in media of primary macrophages by ELISA; assay type: cell-based, mouse; conditions: TSA and LPS, 4 h, n = 2 ± SD
Method in brief: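 Primary peritoneal macrophages collected by PBS lavage from resting WT or MKP-1−/− mice, not thioglycolate-elicited; the mice were on a C57BL/6J background. Cells stimulated with TSA, LPS or both. After 4 h, TNF-α and IL-1β in the media were measured by ELISA; n = 2, mean ± SD.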

[10] = tested on: TNF-α, IL-6, and IL-1β; test: Inflammatory cytokine RNA levels by Northern blotting in RAW cells; assay type: cell-based, mouse; conditions: RAW cells treated with LPS and TSA 4 h
Method in brief: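 RAW 264.7 cells (DME, 10% FBS) treated with LPS and TSA for 4 h. Total RNA was isolated with TRIZOL and analysed by Northern blotting with probes for TNF-α, IL-1β and IL-6, with GAPDH as loading control.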

[11] = tested on: mouse liver; test: LPS-induced liver inflammation, histology; assay type: in vivo; conditions: hematoxylin and eosin
Method in brief: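 Mice received saline (control) or TSA i.p. each day from day −2, then an i.p. LPS injection on day 0. Livers were harvested 2 h or 2 d after LPS, sectioned and stained with hematoxylin and eosin to assess leukocyte infiltration, edema and necrosis.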

[12] = tested on: TNF-α; test: Serum TNF-α by ELISA in LPS-treated mice; assay type: in vivo, mouse; conditions: TSA daily from day −2, LPS day 0, serum 2 h after LPS, n = 2 ± SD
[13] = tested on: TNF-α and IL-1β; test: Liver TNF-α and IL-1β mRNA by RT-PCR; assay type: in vivo, mouse; conditions: liver 4 h after LPS, two representative mice
Method in brief: (§1)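 Mice were dosed with TSA each day from day −2 and challenged with LPS on day 0. Liver RNA was harvested 4 h after LPS. RT-PCR was run for TNF-α and IL-1β, or for COX-2 and CXCL2, with two mice per group.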

[14] = tested on: p38; test: Phospho-p38 in primary peritoneal macrophages; assay type: cell-based, mouse; conditions: LPS, TSA or both
Method in brief: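 Resident (non-thioglycolate-elicited) peritoneal macrophages were collected by PBS lavage from WT and MKP-1−/− mice. Cells were stimulated with LPS, TSA or both, and lysates were immunoblotted for total and phospho-p38.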

[15] = tested on: p38; test: Phospho-p38 in MEFs from MKP-1 heterozygous or KO mice; assay type: cell-based, mouse; conditions: LPS and TSA 30 min
Method in brief: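 Embryonic fibroblasts from MKP-1+/− or MKP-1−/− mice, grown in DME with 10% FBS, were treated with LPS and TSA for 30 min. Lysates were immunoblotted for phospho-p38 and total p38.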

[16] = tested on: p38; test: Phosphorylation of p38 by immunoblot in RAW cells; assay type: cell-based, mouse; conditions: RAW cells pretreated 30 ng/ml TSA 1 h, 100 ng/ml LPS 30 min
Method in brief: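 RAW 264.7 cells (DME, 10% FBS) pretreated with TSA 30 ng/ml for 1 h, then LPS 100 ng/ml for 30 min. Whole-cell lysates were immunoblotted with antibodies to phosphorylated and total forms of the MAPK in question.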

[17] = tested on: COX-2 and CXCL2; test: Liver COX-2 and CXCL2 expression by RT-PCR; assay type: in vivo, mouse; conditions: 4 h after LPS, n = 2
Method in brief: as §1

[18] = tested on: MKP-1; test: MKP-1 acetylation in mouse liver by immunoprecipitation; assay type: in vivo; conditions: TSA pretreatment 4 h, LPS 16 h; IP MKP-1, blot Ac-Lys
Method in brief: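 Mice pretreated with TSA for 4 h, then given LPS for 16 h. Liver lysates were immunoprecipitated with anti-MKP-1 and immunoblotted with anti-acetyl-lysine or anti-MKP-1.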

[19] = tested on: NOS2; test: NOS2 expression in RAW cells with MKP-1 siRNA or control siRNA; assay type: cell-based, mouse; conditions: LPS and TSA
Method in brief: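 RAW 264.7 cells were stably transfected with vectors encoding siRNA hairpins against MKP-1 nucleotides 67–85 or 743–761, or with a control hairpin. Knockdown in the isolated clones was confirmed by MKP-1 immunoblot. Clones were treated with LPS and TSA, and lysates were immunoblotted for NOS2 and MAPK family members.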

## CC(/C=C/C(=O)NO)=C\[C@@H](C)C(=O)c1ccc(N(C)C)cc1 [TSA, trichostatin A]
[1]
  LPS activation of the NF-κB pathway: does not affect LPS activation of the NF-κB pathway
  LPS-triggered IκBα degradation: slightly increases
  LPS-triggered p65 nuclear translocation: slightly increases
  NF-κB transactivation of the NOS2 promoter: slightly increases
  κB-binding activity: slightly increases
[2]
  decrease of serum IL-1β, MKP-1−/− mice: 21%
[3]
  mortality after LPS, dose response to TSA: decreases mortality after LPS in a dose-responsive manner
[4]
  removal of phosphate from recombinant phospho-ERK1 by MKP-1: removes more phosphate from recombinant phospho-ERK1 than MKP-1 from control cells
[5]; TLR agonist 16 h, effect of TSA
  NOS2 expression activated by TLR agonists (LPS, E. coli, PGN, dsRNA): inhibits expression of NOS2 activated by each of these four TLR activators
[5]; TSA pretreatment 1 h, LPS 6 h
  NOS2 steady-state protein levels: decreases NOS2 steady-state protein levels
[6]
  phosphorylation of Elk-1: decreases phosphorylation of p38 and Elk-1
[7]
  MKP-1 association with p300: MKP-1 associates with p300 in TSA-treated macrophages
[8]
  MKP-1 expression: increases the expression of MKP-1 levels
[9]
  decrease of IL-1β, MKP-1 KO macrophages: 34%
  decrease of IL-1β, WT macrophages: 85%
[10]
  expression of IL-1β: inhibits
  expression of IL-6: inhibits
  expression of TNF-α: inhibits
[11]; livers 2 h after LPS
  LPS-induced leukocyte infiltration / inflammation in liver: decreases LPS-induced inflammation
[11]; livers 2 d after LPS
  LPS-induced hepatocyte edema and necrosis: limits LPS-induced hepatocyte edema and necrosis
[12]
  decrease of serum TNF-α, MKP-1−/− mice: 22%
[13]
  LPS-induced IL-1β mRNA in liver: decreases
  LPS-induced TNF-α mRNA in liver: decreases
[14]
  phospho-p38, WT vs MKP-1−/− primary macrophages: only suppresses phospho-p38 in macrophages from WT mice, not in macrophages from MKP-1^−/− mice
[15]
  phospho-p38 levels, heterozygous vs MKP-1 KO MEFs: decreases phospho-p38 levels in heterozygous cells, but not in MKP-1 KO cells
[16]
  LPS-induced phosphorylation of p38: decreases phosphorylation of p38
[17]
  COX-2 expression in liver: slightly increases
  CXCL2 expression in liver: slightly increases
[18]
  acetylation of MKP-1 in liver: increases acetylation of MKP-1 in vivo
[19]
  LPS-induced NOS2 expression, control vs MKP-1 siRNA cells: decreases LPS-induced NOS2 expression in control cells, but not in cells with decreased MKP-1
